Test results as given in ChEMBL document CHEMBL1124663, “Design, synthesis, antineoplastic activity, and chemical properties of bis(carbamate) derivatives of 4,5-bis(hydroxymethyl)imidazole” (J Med Chem, 1989).

Assays:
Assay type in all cases: functional
[1] = system: Mus musculus; assay: Body weight difference (BWD) of test animals administered with 200 mg/kg compound is determined on day 5 for L1210 tumor cells
Method in brief: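 L1210 leukaemia: 10^5 cells implanted ip on day 0 in mice. Freshly prepared saline suspension given ip once daily on days 1–5. Body weight difference in g (treated minus control) taken as day 5 minus day 1. Six animals per dose.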

[2] = system: Mus musculus; assay: The percent of the median survival time of test mice compared to control mice is % T/C. It is determined for mice administered with 25 mg/kg compound on day 0 for LOX 1 tumor cells.; conditions: route intraperitoneal
[3] = system: Mus musculus; assay: Ability of 12.5 mg/kg of compound to kill L1210 tumor cells in mice is expressed as the log of the tumor cell population at the onset of treatment minus the log of the tumor cell population at the end of treatment
Method in brief: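 L1210 leukemia, 10^5 cells implanted ip on day 0. Drug given ip daily on days 1-5 as a saline suspension freshly prepared before each injection. Read-out is median survival of treated versus control mice (% T/C), and log cell kill is derived from it.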

[4] = system: Mus musculus; assay: The toxicity day was evaluated […] for M5076 minus 1 tumor cells of test animals dosed with 25 mg/kg of compound; 10/10
Method in brief: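 M5076 sarcoma, 10^6 cells, inoculated ip into B6C3F1 mice on day 0. Fresh saline suspension given ip every fourth day (days 1, 5, 9, 13). Toxicity survivors were scored on day 5 as survivors over initial group. Body-weight difference was day 14 minus day 1.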

[5] = system: Mus musculus; assay: The percent of the median survival time of test mice compared to control mice is % T/C. It is determined for mice administered with 50 mg/kg compound on day 0 for LOX 1 tumor cells.; conditions: route intraperitoneal
[6] = system: Mus musculus; assay: The toxicity day was evaluated on […] for MX-1 tumor cells of test animals dosed with 200 mg/kg of compound; 1/6
Method in brief: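 Human MX-1 mammary xenograft, a 1 mm3 (0.5 mg) tumor fragment implanted under the renal capsule of NCR-nu mice on day 0. Drug given ip as a fresh saline suspension on days 1, 5 and 9. Tumor size is assessed on day 11. A negative % T/C is percent shrinkage relative to the initial implant. Survivors in the toxicity group are […].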

[7] = system: Mus musculus; assay: Body Weight Difference (BWD) of test animals administered with 6.25 mg/kg compound is determined on day 5 for P388 tumor cells
Method in brief: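 P388 leukaemia: about 10^6 cells in ascitic fluid inoculated ip on day 0 (CD2F1 mice). Compound given ip in normal saline as a freshly prepared solution or suspension, once daily on days 1–5. Treated-minus-control body weight difference in g, taken as day 5 minus day 1 weight. Groups of six.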

[8] = system: Mus musculus; assay: Ability of 50 mg/kg of compound to kill M5076 tumor cells in mice is expressed as the log of the tumor cell population at the onset of treatment minus the log of the tumor cell population at the end of treatment
Method in brief: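 M5076 sarcoma, 10^6 cells ip on day 0 in B6C3F1 mice. Drug given ip as a fresh saline suspension every fourth day (days 1, 5, 9, 13). % T/C is median survival of treated versus control mice, counting long-term survivors. Cures are 60-day survivors. Log cell kill is derived from this.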

[9] = system: Mus musculus; assay: The toxicity day was evaluated on day 5 for L1210 tumor cells of test animals dosed with 12.5 mg/kg of compound; 6/6
Method in brief: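 L1210 leukaemia, 10^5 cells, implanted ip on day 0. Freshly prepared saline suspension dosed ip daily on days 1-5. Toxicity evaluated on day 5 as survivors over animals in the initial test group.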

What does the source list for CNC(=O)OCc1nc(SC)n(C)c1COC(=O)NC?
BWD [1]: -3.6 g; T/C [2]: 219%; KE [3]: -2.35; Survivors / animals tested [4]: 10; T/C [5]: 231%; Survivors / animals tested [6]: 1; BWD [7]: -0.7 g; KE [8]: -1.63; Survivors / animals tested [9]: 6
